The record followed here is ChEMBL document CHEMBL4184263, “Synthetic analogues of the montanine-type alkaloids with activity against apoptosis-resistant cancer cells” (2018).

SMILES strings stand for the structures. Calls of active or inactive are those of the source. No cut-off for these calls is given here. Bounds are passed on as bounds.

The subject of one assay is MCF7. The assay is described as follows: Growth inhibition of apoptosis sensitive human MCF7 cells assessed as reduction in cell viability incubated for 72 hrs by MTT assay. Conditions: MCF7, 72 h. The format is functional. The method in brief:
(§1)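 Cells were grown at 37 °C, 95% humidity and 5% CO₂, trypsinized and seeded. After 24 h they were treated for 72 h with compound from 10 nM to 100 μM, prepared from a 10 mM DMSO stock, or left untreated. Viability was read as MTT reduction to formazan, with untreated control optical density set as 100%. The 50% growth-reducing concentration was derived as the mean of experiments run in sextuplicate.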
On the technique in general: Tetrazolium assays rely on reduction of a dye to a coloured formazan, in cell work by metabolically active cells.

The test system of the next assay is A549. The assay is described as follows: Growth inhibition of apoptosis resistant human A549 cells assessed as reduction in cell viability incubated for 72 hrs by MTT assay. Conditions: A549, 72 h. It counts as functional. The method in brief: as §1
Another assay has as its system B16-F10. The assay is described as follows: Growth inhibition of apoptosis sensitive mouse B16F10 cells assessed as reduction in cell viability incubated for 72 hrs by MTT assay. It counts as functional. Conditions: B16-F10, 72 h. The method in brief:
as §1

The next assay deals with SK-MEL-28. The assay is described as follows: Growth inhibition of apoptosis resistant human SK-MEL-28 cells assessed as reduction in cell viability incubated for 72 hrs by MTT assay. It counts as functional. Conditions: SK-MEL-28, 72 h. In outline: as §1
In another assay the test system is U373 MG. The assay is described as follows: Growth inhibition of apoptosis resistant human U373 cells assessed as reduction in cell viability incubated for 72 hrs by MTT assay. It counts as functional, U-373MG ATCC. The method in brief:
as §1

In a further assay the test system is Hs 683. The assay is described as follows: Growth inhibition of apoptosis sensitive human Hs683 cells assessed as reduction in cell viability incubated for 72 hrs by MTT assay. It counts as functional. Conditions: Hs 683, 72 h. In outline:
as §1

Assay [1] can be described thus: Antiproliferative activity against human GSC22 cells assessed as inhibition of cell proliferation at 10 uM incubated for 72 hrs by bromodeoxyuridine incorporation based immunoassay. It counts as functional. In outline: (§2)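 Patient-derived glioblastoma stem-like GSC22 cells were seeded at 1×10^3 cells/well and cultured for 24 h. They were then exposed for 72 h to compound at 1 μM to 30 μM, with DMSO as vehicle control. BrdU was added for the final 4 h. Incorporation was detected with a peroxidase-conjugated anti-BrdU antibody and substrate reaction read at 450/550 nm. Data are mean ± SEM, n=3, compared with vehicle.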

The species named for the next assay is Homo sapiens. The assay is described as follows: Antiproliferative activity against human GSC22 cells assessed as inhibition of cell proliferation at 1 uM incubated for 72 hrs by bromodeoxyuridine incorporation based immunoassay. It counts as functional. The method in brief: as §2

In the case of `CO[C@H]1C[C@H]2C(=C[C@@H]1O)[C@H]1CN2Cc2cc3c(cc21)OCO3`, the GI50 (as a rule, the concentration at which growth is held to half of that of the control) with MCF7 stood at 13 µM; with A549 it was 5 µM; with B16-F10, 8 µM; with SK-MEL-28, 8 µM; in the assay on U373 MG, 31 µM; in the assay on Hs 683, 4 µM.
`CCO[C@H]1C=C2[C@H]3C[N@@](Cc4cc5c(cc43)OCO5)[C@H]2C[C@@H]1OC`: the 50% growth inhibitory concentration (GI50) in the assay with MCF7 was 82 µM; in the assay with A549, 59 µM; in the assay with B16-F10, 40 µM; in the assay with SK-MEL-28, more than 100 µM; in the assay on U373 MG, more than 100 µM; in the assay on Hs 683, more than 100 µM.
For `CO[C@@H]1C=C[C@@]23c4cc5c(cc4CN(C[C@@H]2O)[C@H]3C1)OCO5` [(+)-HAEMANTHAMINE], in assay [1], the inhibition (usually the drop in the measured response relative to a control, in per cent) at 10 µM fell in the range of 80 to 95%. Further, the inhibition entry in the assay filed under Homo sapiens was “Active”.
Turning to `CO[C@H]1C=C2[C@H]3C[N@@](Cc4cc5c(cc43)OCO5)[C@H]2C[C@@H]1OC`, the concentration for 50% growth inhibition (GI50) with MCF7 came out at 4 µM; in the assay on A549, 3 µM; in the assay with B16-F10, 3 µM; with SK-MEL-28, 4 µM; with U373 MG, 5 µM; with Hs 683, 3 µM. For the same compound, the inhibition at 10 µM in assay [1] fell in the range of 80 to 95%. For the same compound, the inhibition entry in the assay listed under Homo sapiens is “Active”.
Regarding `CO[C@H]1C[C@H]2C(=C[C@@H]1c1ccc[nH]1)[C@H]1C[N@@]2Cc2cc3c(cc21)OCO3`, the GI50 in the assay with MCF7 is 68 µM; in the assay with A549, 86 µM; with B16-F10, 11 µM; in the assay with SK-MEL-28 it was 67 µM; in the assay on U373 MG it was more than 100 µM; with Hs 683, 95 µM.
With `C#CC[N@@+]12Cc3cc4c(cc3[C@H](C1)C1=C[C@H](Cl)[C@@H](OC)C[C@@H]12)OCO4`, the GI50 in the assay with MCF7, in the assay with A549, with B16-F10, in the assay on SK-MEL-28, in the assay with U373 MG and in the assay with Hs 683 was more than 100 µM each time.
Turning to `CO[C@H]1C[C@H]2C(=C[C@H]1Br)[C@H]1C[N@@]2Cc2cc3c(cc21)OCO3`, the GI50 with MCF7 is 19 µM; in the assay with A549, 9 µM; in the assay with B16-F10, 7 µM; in the assay on SK-MEL-28 it was 18 µM; in the assay with U373 MG it was 25 µM; in the assay with Hs 683, 5 µM.
Take `CO[C@H]1C[C@H]2C(=C[C@@H]1c1c[nH]c3ccccc13)[C@H]1C[N@@]2Cc2cc3c(cc21)OCO3`: the concentration for 50% growth inhibition (GI50) in the assay with MCF7 was 23 µM; with A549, 18 µM; in the assay with B16-F10, 4 µM; in the assay on SK-MEL-28 it was 9 µM; with U373 MG it was 9 µM; in the assay with Hs 683, 24 µM. In assay [1], the inhibition at 10 µM lay within 80 to 95%. Moreover, the inhibition entry in the assay listed under Homo sapiens is “Active”.
Consider `CO[C@H]1C[C@H]2C(=C[C@@H]1NCc1ccccc1)[C@H]1C[N@@]2Cc2cc3c(cc21)OCO3`, for which the GI50 is 44 µM with MCF7; 59 µM in the assay on A549; 10 µM with B16-F10; 65 µM in the assay on SK-MEL-28; 72 µM with U373 MG; 67 µM in the assay with Hs 683.
As to `C=CCO[C@H]1C=C2[C@H]3C[N@@](Cc4cc5c(cc43)OCO5)[C@H]2C[C@@H]1OC`, the GI50 stood at 20 µM in the assay on MCF7; 10 µM with A549; 7 µM in the assay with B16-F10; 14 µM with SK-MEL-28; 20 µM with U373 MG; 7 µM with Hs 683.
Take `CO[C@H]1C[C@H]2C(=C[C@@H]1O)[C@H]1C[N@]2[C@@H](OS(C)(=O)=O)c2cc3c(cc21)OCO3`: the 50% growth inhibitory concentration (GI50) was more than 100 µM in the assay on MCF7; more than 100 µM in the assay with A549; 72 µM in the assay with B16-F10; more than 100 µM in the assay with SK-MEL-28; more than 100 µM in the assay on U373 MG; more than 100 µM with Hs 683.
As for `CO[C@H]1C[C@H]2C(=C[C@@H]1Cl)[C@H]1C[N@@]2Cc2c1cc1c(c2I)OCO1`, the GI50 in the assay on MCF7, with A549, with B16-F10, in the assay with SK-MEL-28, in the assay with U373 MG and with Hs 683 was more than 100 µM in each case.
For the compound `C#CCO[C@H]1C=C2[C@H]3C[N@@](Cc4cc5c(cc43)OCO5)[C@H]2C[C@@H]1OC`, the GI50 amounted to 28 µM with MCF7; 23 µM with A549; 10 µM in the assay with B16-F10; 28 µM in the assay on SK-MEL-28; 42 µM in the assay with U373 MG; 24 µM in the assay on Hs 683.
Take `CO[C@H]1C[C@H]2C(=C[C@@H]1Cl)[C@H]1C[N@@]2Cc2cc3c(cc21)OCO3`: the GI50 in the assay with MCF7 was 17 µM; in the assay on A549, 6 µM; in the assay with B16-F10 it was 7 µM; with SK-MEL-28, 26 µM; with U373 MG, 51 µM; in the assay on Hs 683, 6 µM.
Consider `CO[C@H]1C[C@H]2C(=C[C@@H]1Cl)[C@H]1C[N@@+]2([O-])Cc2cc3c(cc21)OCO3`, for which the GI50 in the assay with MCF7, with A549, in the assay on B16-F10, in the assay with SK-MEL-28, in the assay with U373 MG and with Hs 683 was more than 100 µM each time.
As to `CO[C@H]1C[C@H]2C(=C[C@@H]1Cl)[C@H]1C[N@@]2Cc2c(I)c3c(c(I)c21)OCO3`, the GI50 is 78 µM in the assay with MCF7; 78 µM in the assay with A549; 39 µM with B16-F10; more than 100 µM in the assay with SK-MEL-28; more than 100 µM in the assay with U373 MG; 71 µM with Hs 683.
